Consider one molecule from ChEMBL document CHEMBL4028905, “A Unique Approach to Design Potent and Selective Cyclic Adenosine Monophosphate Response Element Binding Protein, Binding Protein (CBP) Inhibitors” (J Med Chem, 2017).

By Kd is commonly meant the constant that tells how readily two partners part at equilibrium. A higher Kd goes with weaker binding. The term bioavailability denotes dose-corrected exposure relative to a reference, in per cent. As a reminder, the half-life is the time needed for the level to fall by half in the phase considered. A high value points to slow decline. As a reminder, the EC50 is the concentration needed to bring the measured effect to its halfway point. As usually defined, the IC50 is the concentration needed to halve the response being measured.

Data set [1] has as its target T1, Transcription intermediary factor 1-alpha (Homo sapiens, UniProt O15164).
T1 sequence (O15164 whole entry): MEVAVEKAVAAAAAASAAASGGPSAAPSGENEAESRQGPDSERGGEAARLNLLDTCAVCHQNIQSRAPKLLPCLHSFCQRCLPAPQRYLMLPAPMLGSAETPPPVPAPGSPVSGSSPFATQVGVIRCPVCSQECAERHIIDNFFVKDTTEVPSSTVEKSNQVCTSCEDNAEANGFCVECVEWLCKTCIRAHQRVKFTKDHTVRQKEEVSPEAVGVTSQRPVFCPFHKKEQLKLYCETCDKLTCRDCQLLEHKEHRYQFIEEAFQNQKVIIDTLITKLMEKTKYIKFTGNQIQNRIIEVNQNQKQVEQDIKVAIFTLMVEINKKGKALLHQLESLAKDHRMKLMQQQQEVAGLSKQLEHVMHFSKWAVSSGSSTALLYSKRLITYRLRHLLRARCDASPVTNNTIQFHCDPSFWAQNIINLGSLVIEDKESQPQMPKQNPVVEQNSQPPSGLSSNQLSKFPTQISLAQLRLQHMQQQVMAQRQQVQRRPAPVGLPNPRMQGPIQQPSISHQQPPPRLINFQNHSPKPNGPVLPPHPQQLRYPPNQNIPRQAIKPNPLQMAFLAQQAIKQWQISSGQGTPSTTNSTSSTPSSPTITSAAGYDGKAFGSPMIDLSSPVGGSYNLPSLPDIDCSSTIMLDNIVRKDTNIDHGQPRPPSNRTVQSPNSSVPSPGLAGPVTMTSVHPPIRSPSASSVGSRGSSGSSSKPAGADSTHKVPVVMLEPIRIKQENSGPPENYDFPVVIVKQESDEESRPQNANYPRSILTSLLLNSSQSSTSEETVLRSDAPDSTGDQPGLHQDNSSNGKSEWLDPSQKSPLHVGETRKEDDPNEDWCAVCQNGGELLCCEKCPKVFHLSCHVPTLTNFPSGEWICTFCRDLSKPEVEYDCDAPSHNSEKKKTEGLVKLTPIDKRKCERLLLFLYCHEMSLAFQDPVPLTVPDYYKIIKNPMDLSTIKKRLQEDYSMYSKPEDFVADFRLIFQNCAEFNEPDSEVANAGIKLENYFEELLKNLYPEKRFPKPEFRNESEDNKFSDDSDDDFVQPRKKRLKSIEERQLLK
The data set can be described thus: Binding affinity to human TRIM24 (G862 to E980) expressed in bacterial cells by BromoScan assay. Format: cell-based.

Data set [2] is described as follows: Total clearance in CD-1 mouse at 1 mg/kg, iv or 5 mg/kg, po by LC-MS/MS analysis. Conditions: in vivo. It counts as ADME, organism-based. In outline: (§1)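 Female CD-1 mice, 6–9 weeks, 20–35 g, n = 3 per route. Dosing was 1 mg/kg i.v. in PEG400/DMSO/water (35/10/55 v/v) or 5 mg/kg p.o. suspended in 0.5% methylcellulose/0.2% Tween 80. Serial tail-nick blood sampled to 24 h and diluted in K2EDTA water. Analysis by acetonitrile precipitation and LC–MS/MS (MRM, positive ESI); LLOQ 0.001 μM.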

The target of data set [3] is Bromodomain-containing protein 3 (Homo sapiens, UniProt Q15059). The data set can be described thus: Binding affinity to human BRD3 bromodomain 2 (G306 to P416) expressed in bacterial cells by BromoScan assay. It counts as cell-based.
Bromodomain-containing protein 3, sequence (Q15059 whole entry): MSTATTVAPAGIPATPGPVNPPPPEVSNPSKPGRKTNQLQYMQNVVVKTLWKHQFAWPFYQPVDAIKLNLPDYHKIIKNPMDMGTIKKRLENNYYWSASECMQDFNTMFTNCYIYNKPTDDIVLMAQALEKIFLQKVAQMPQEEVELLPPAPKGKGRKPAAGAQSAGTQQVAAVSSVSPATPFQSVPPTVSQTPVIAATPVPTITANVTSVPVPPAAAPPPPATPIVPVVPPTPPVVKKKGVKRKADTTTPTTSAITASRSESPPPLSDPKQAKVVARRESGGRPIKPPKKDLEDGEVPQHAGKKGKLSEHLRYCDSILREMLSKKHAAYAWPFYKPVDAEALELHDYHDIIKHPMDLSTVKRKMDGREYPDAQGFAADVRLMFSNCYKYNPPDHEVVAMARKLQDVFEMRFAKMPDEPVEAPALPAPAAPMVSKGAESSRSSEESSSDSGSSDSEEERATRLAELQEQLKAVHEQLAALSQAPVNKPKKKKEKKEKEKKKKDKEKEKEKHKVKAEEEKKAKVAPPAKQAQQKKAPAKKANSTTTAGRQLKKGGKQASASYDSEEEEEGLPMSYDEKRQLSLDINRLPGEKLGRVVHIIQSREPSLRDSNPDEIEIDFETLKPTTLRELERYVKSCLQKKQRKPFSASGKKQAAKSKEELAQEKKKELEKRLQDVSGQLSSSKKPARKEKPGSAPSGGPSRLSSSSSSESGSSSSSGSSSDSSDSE
Data set [4] deals with Histone acetyltransferase p300 (Homo sapiens) (UniProt Q09472). In words: Binding affinity to human P300 (A1040 to G1161) expressed in bacterial cells by BromoScan assay. It counts as cell-based.
Data set [5] is described as follows: Intrinsic clearance in rat liver microsomes at 1 uM in presence of NADPH by LC-MS/MS analysis. Format: ADME, microsome. Conditions: read-out: CLH. For orientation: Liver microsomes are vesicles of endoplasmic reticulum, rich in cytochrome P450 enzymes.
The nature of data set [6]: Oral bioavailability in CD-1 mouse at 5 mg/kg by LC-MS/MS analysis. It counts as ADME, organism-based. Particulars: in vivo. In outline:
as §1

The nature of data set [7]: Intrinsic clearance in human liver microsomes at 1 uM in presence of NADPH by LC-MS/MS analysis. Conditions: read-out: CLH. It counts as ADME, microsome.
Data set [8] deals with T2, CREB-binding protein (Homo sapiens, UniProt Q92793). In words: Binding affinity to human CBP (R1081 to G1197) expressed in bacterial cells by BromoScan assay. Format: cell-based.
Data set [9] in a line: Intrinsic clearance in mouse liver microsomes at 1 uM in presence of NADPH by LC-MS/MS analysis. Format: ADME, microsome. Particulars: read-out: CLH.
Data set [10] in a line: Half life in CD-1 mouse at 1 mg/kg, iv by LC-MS/MS analysis. Particulars: in vivo. Format: ADME, organism-based. Put shortly: as §1
The target in data set [11] is T3, Bromodomain-containing protein 7 (Homo sapiens, UniProt Q9NPI1).
T3 sequence (Q9NPI1 whole entry): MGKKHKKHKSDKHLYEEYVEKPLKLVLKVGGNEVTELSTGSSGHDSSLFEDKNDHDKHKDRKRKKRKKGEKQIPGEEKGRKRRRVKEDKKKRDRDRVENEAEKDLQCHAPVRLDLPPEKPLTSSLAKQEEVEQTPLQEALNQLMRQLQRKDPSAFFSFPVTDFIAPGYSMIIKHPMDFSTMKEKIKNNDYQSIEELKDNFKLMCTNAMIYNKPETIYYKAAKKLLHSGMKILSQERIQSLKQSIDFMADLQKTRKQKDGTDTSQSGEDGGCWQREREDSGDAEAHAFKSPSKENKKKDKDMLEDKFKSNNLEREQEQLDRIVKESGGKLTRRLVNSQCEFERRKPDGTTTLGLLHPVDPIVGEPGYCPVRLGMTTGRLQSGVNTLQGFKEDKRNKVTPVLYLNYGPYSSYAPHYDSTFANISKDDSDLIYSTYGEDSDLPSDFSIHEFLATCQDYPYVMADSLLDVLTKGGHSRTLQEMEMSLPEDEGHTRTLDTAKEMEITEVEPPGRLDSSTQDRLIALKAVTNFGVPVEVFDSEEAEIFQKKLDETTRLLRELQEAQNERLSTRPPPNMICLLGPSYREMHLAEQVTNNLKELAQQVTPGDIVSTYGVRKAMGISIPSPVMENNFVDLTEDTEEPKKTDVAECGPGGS
In words: Binding affinity to human BRD7 (L125 to R254) expressed in mammalian cells by BromoScan assay. Format: cell-based.

In data set [12] the target is T4, Bromodomain-containing protein 9 (Homo sapiens, UniProt Q9H8M2).
T4 sequence (Q9H8M2 whole entry): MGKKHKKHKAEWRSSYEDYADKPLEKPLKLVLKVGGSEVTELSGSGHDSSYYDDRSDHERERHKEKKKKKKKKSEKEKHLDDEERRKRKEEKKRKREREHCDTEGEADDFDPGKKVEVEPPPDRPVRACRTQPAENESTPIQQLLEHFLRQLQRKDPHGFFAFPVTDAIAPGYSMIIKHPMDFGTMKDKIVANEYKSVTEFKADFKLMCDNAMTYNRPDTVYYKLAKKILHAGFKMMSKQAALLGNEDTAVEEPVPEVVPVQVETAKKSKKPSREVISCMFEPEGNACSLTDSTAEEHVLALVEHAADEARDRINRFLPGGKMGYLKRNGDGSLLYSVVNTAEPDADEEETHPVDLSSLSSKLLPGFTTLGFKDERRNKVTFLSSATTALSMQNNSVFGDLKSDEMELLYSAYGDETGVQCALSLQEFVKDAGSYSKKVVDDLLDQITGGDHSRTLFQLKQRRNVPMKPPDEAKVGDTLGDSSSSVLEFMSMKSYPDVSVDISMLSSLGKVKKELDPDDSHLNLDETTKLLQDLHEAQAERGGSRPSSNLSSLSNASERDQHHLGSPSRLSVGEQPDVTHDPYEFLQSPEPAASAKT
In words: Binding affinity to human BRD9 (R130 to V259) expressed in bacterial cells by BromoScan assay. It counts as cell-based.

A short description of data set [13]: Volume of distribution at steady state in CD-1 mouse at 1 mg/kg, iv or 5 mg/kg, po by LC-MS/MS analysis. Format: ADME, organism-based. Particulars: in vivo, read-out: Vdss. Put shortly:
as §1

For data set [14], the target named is CREB-binding protein/Histone acetyltransferase p300 (Homo sapiens, UniProt Q09472+Q92793). The data set can be described thus: Inhibition of P300/CBP in human MV4-11 cells assessed as reduction in MYC expression after 4 hrs by luminescence based assay. Format: cell-based. In outline: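 MV-4-11 cells plated at 10,000 per well in RPMI1640 with 10% FBS and 2 mM L-glutamine. Compounds added in DMSO at a final 0.1% and incubated 4 h at 37 °C before MYC expression read-out; EC50 derived.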

For data set [15], the species on record is Homo sapiens. The data set can be described thus: Selectivity ratio of IC50 for His tagged recombinant BRD4 bromodomain 1 (unknown origin) to IC50 for His tagged recombinant CBP (unknown origin).
Data set [16] addresses Bromodomain-containing protein 4 (Homo sapiens, UniProt O60885). In words: Inhibition of His tagged recombinant BRD4 bromodomain 1 (unknown origin) by TR-FRET assay. In outline:
(§2)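 Recombinant His-tagged bromodomains purified by Ni affinity, tag removed with thrombin, checked by mass spectrometry. Assay is TR-FRET competition against a biotinylated small-molecule ligand. Normalized inhibition vs concentration fit to 4-parameter Hill equation; […] for optimization.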
(In general: Time-resolved FRET reads energy transfer from a long-lived donor to a nearby acceptor.)

The target of data set [17] is T2, CREB-binding protein. The data set can be described thus: Inhibition of His tagged recombinant CBP (unknown origin) by TR-FRET assay. Put shortly:
as §2
Target sequence in this assay (Q92793 whole entry): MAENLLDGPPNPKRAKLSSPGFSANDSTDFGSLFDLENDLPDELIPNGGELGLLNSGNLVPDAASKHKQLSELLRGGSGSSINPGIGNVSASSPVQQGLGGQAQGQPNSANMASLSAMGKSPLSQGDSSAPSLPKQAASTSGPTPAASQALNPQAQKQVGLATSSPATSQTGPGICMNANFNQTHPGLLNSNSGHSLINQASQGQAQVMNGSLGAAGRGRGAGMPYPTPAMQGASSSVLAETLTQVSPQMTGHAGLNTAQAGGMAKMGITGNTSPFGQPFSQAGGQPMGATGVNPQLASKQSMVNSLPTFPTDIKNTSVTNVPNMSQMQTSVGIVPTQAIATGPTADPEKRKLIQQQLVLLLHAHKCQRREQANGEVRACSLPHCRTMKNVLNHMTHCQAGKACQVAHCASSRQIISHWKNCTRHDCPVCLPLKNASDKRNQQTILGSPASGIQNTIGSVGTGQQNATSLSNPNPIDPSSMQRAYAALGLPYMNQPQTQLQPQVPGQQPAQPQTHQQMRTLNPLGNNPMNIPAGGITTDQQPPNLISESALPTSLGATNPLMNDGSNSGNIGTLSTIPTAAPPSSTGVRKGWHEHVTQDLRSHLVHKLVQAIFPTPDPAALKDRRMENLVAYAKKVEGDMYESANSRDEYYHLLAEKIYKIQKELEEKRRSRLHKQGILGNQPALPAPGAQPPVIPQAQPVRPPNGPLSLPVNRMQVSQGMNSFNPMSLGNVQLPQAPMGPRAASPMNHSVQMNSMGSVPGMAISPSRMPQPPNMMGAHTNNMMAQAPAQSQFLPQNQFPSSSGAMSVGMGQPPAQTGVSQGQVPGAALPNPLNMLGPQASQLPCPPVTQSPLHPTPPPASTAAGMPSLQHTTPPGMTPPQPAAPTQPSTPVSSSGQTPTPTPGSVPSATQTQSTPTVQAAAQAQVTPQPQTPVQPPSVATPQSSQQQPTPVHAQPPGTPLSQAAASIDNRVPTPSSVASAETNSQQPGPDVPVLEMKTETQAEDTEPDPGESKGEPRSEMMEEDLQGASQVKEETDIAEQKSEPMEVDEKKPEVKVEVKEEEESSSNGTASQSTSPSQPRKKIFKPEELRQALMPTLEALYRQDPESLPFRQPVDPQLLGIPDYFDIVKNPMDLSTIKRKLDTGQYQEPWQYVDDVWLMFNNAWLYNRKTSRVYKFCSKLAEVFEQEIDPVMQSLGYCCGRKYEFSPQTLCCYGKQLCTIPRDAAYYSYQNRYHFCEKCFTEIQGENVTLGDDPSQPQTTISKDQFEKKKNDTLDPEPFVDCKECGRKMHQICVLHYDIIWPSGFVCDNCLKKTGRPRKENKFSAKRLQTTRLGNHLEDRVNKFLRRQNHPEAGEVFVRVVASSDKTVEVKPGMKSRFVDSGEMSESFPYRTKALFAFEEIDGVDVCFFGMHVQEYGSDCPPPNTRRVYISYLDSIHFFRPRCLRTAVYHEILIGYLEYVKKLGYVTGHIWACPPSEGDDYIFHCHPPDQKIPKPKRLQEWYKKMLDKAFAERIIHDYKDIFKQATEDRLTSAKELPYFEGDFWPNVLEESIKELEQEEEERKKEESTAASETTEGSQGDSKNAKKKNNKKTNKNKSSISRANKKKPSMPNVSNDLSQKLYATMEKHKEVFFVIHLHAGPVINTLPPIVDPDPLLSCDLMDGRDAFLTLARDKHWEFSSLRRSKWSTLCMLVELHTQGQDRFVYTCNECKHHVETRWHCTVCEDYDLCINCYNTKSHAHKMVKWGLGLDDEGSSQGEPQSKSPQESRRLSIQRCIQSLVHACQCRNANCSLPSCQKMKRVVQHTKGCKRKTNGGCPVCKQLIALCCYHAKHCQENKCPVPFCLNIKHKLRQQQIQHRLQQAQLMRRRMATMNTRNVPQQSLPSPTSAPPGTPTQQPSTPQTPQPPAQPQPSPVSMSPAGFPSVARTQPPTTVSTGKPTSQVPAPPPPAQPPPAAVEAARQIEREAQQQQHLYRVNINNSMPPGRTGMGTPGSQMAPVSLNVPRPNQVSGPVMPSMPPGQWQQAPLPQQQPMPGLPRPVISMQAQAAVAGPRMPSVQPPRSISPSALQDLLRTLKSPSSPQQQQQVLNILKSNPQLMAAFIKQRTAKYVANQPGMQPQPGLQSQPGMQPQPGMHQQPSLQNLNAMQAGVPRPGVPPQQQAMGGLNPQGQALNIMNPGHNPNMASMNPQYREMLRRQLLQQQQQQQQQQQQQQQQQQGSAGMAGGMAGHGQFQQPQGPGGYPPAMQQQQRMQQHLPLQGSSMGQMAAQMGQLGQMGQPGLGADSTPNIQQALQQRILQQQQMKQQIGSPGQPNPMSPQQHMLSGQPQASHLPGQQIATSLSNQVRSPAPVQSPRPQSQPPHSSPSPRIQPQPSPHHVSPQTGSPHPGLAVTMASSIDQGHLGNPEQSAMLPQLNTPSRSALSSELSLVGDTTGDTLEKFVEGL

Each structure is given as a SMILES string. Calls of active or inactive are those of the source.

For the molecule `CNC(=O)c1c[nH]c2c(C(C)C)nc(N3CCCc4cc(-c5cnn(C)c5)c(C(F)F)cc43)cc12`, the dissociation constant (Kd) in data set [1], in data set [3], in data set [11] and in data set [12] was over 10 µM each time. The molecule further returned a clearance in data set [2] of 18.2 mL/min/kg. Besides, the result in data set [4] and in data set [8] was Active. Moreover, the values for the CLint scaled at 1 µM in data set [5], in data set [7] and in data set [9] were 25 mL/min/kg, 13 mL/min/kg and 50 mL/min/kg, respectively. Also, in data set [6], the bioavailability stood at 52%. The molecule also showed a half-life in data set [10] of 1.3 h. The Vd in [13] came to 1.9 L/kg. Moreover, the EC50 in data set [14] was found to be 0.053 µM. Moreover, in data set [15], the Ratio IC50 was 1050. Besides, the half-maximal inhibitory concentration (IC50) in [16] was determined as 2.3 µM; in [17] it was 0.0022 µM.
